This note sets out measurements from ChEMBL document CHEMBL5346886 (Eur J Med Chem, 2023).

Active and inactive are the calls of the source. No cut-off for these calls is given here.

The test system of data set [1] is Murine hepatitis virus. Nature of the data set: Antiviral activity against murine hepatitis virus-A59 infected in BALB/c mouse assessed as reduction in TNF-alpha production in lungs at 200 mg/kg, po administered once daily one hour post infection and measured after 3 days by ELISA analysis. In kind it is functional, organism-based. As to conditions: time 3.0 day. The method, boiled down:
(§1)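 MHV-A59 was inoculated intranasally into male BALB/c mice (30 μL, TCID50 = 10−7.125/100 μL), with oral dosing once daily from 1 hpi for four days. At 3 dpi, 0.1 g lung or liver from 4 mice per group was homogenized in 0.9 mL water at 4 °C and centrifuged. Supernatant IFN-β was read by ELISA; TNF-α, IFN-γ, IL-1β, IL-6 and CXCL10 by multi-analyte kit, with OD 450 nm against standards.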
(An ELISA detects its analyte on a solid surface through an enzyme-linked reagent.)

Data set [2] has as its system Murine hepatitis virus. As to the kind of experiment: Antiviral activity against murine hepatitis virus-A59 infected in BALB/c mouse assessed as inhibition of viral titer in lungs at 200 mg/kg, po administered once daily one hour post infection and measured after 3 days by qRT-PCR analysis. It is filed as functional, organism-based. As to conditions: time 3.0 day. The gist of the method: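 SPF male BALB/c mice aged 3–4 weeks were put under isoflurane and inoculated intranasally with 30 μL MHV-A59 (TCID50 = 10−7.125/100 μL) in PBS. Oral dosing once daily in 15% Cremophor EL/82.5% PBS/2.5% DMSO started at 1 hpi and ran for four days; groups had 12 mice. At 3 dpi, 4 mice per group were killed and lung and liver M-gene copies measured by qRT-PCR.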

Data set [3] is described as follows: Drug distribution in BALB/c mouse plasma assessed as hydrolyzed GS-441524 metabolite at 200 mg/kg, po administered as single dose and measured after 1 hrs by LC-MS/MS analysis. Particulars: in vivo. In kind it is ADME, organism-based.
The test system of data set [4] is Murine hepatitis virus. Nature of the data set: Antiviral activity against murine hepatitis virus-A59 infected in BALB/c mouse assessed as survival rate at 10 mg/kg, po administered once daily one hour post infection and measured after 23 days relative to control. In kind it is functional. As to conditions: Murine coronavirus, A59, 552 h, time 23 day. The gist of the method:
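Male SPF BALB/c mice (3–4 weeks) were anaesthetised with isoflurane and given 30 μL MHV-A59 intranasally (TCID50 = 10−7.125/100 μL) in PBS. Oral dosing once daily in 15% Cremophor EL/82.5% PBS/2.5% DMSO began at 1 hpi and ran for four days, at 10, 50 or 200 mg/kg. There were 12 mice per group, with 4 culled at 3 dpi. Body weight, clinical signs and death were recorded daily to 23 days.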

In a further data set the test system is Canine coronavirus. As to the kind of experiment: Antiviral activity against Canine coronavirus infected in CRFK cells assessed as reduction in viral copy pre-infected with cells for 1 hrs followed by compound addition and measured after 48 hrs by RT-qPCR analysis. It is filed as functional, organism-based. Particulars: Alphacoronavirus 1, CRFK. The method, boiled down: (§2)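 CRFK cells (CCoV, FIPV) or ST cells (TGEV) were grown in DMEM with 10% FBS at 37 °C, 5% CO2. At 80% confluence they were washed in serum-free medium and infected at MOI 0.01 for 1 h at 37 °C. Compounds were then added at 0.1–100 μmol/L, with DMSO as blank. After 48 h, cells and supernatants were analysed by qRT-PCR. Inhibition came from viral copy number, and EC50 from curve fitting.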

For data set [5], the system named is Murine hepatitis virus. Nature of the data set: Antiviral activity against murine hepatitis virus-A59 infected in BALB/c mouse assessed as reduction in IL-6 production in liver at 10 to 100 mg/kg, po administered once daily one hour post infection and measured after 3 days by ELISA analysis. It is filed as functional, organism-based. As to conditions: dose 10-100 mg/kg, time 3.0 day. The gist of the method:
as §1

Data set [6] deals with Murine hepatitis virus. As to the kind of experiment: Antiviral activity against murine hepatitis virus-A59 infected in BALB/c mouse assessed as alleviation of lymphocytes infiltration in lungs at 200 mg/kg, po administered once daily one hour post infection and measured after 3 days by H&E staining based analysis. In kind it is functional, organism-based. As to conditions: time 3.0 day. The method, boiled down: (§3)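 In male BALB/c mice (3–4 weeks), MHV-A59 was given intranasally (30 μL, TCID50 = 10−7.125/100 μL). Oral dosing once daily in a Cremophor EL/PBS/DMSO vehicle began at 1 hpi and lasted four days. At 3 dpi, lungs and livers from 4 mice per group were fixed in zinc formalin and paraffin-embedded. Sections of about 4 μm were stained with H&E and examined at 200× and 400×.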

Data set [7] is described as follows: Drug metabolism in Sprague-Dawley rat assessed as hydrolysis-mediated GS-441524 metabolite formation at 5 mg/kg, iv administered as single dose and measured after 24 hrs by LC-MS/MS analysis. In kind it is ADME, organism-based. Particulars: in vivo.
Data set [8] concerns Murine hepatitis virus. Nature of the data set: Antiviral activity against murine hepatitis virus-A59 infected in BALB/c mouse assessed as remission of hepatocyte necrosis at 200 mg/kg, po administered once daily one hour post infection and measured after 3 days by H&E staining based analysis. In kind it is functional, organism-based. Particulars: time 3.0 day. The method, boiled down: as §3

Data set [9] deals with Murine hepatitis virus. As to the kind of experiment: Antiviral activity against murine hepatitis virus-A59 infected in BALB/c mouse assessed as reduction in IL-6 production in lungs at 200 mg/kg, po administered once daily one hour post infection and measured after 3 days by ELISA analysis. It is filed as functional, organism-based. As to conditions: time 3.0 day. The method, boiled down:
as §1

Data set [10] is described as follows: Stability in human plasma assessed as half-life. In kind it is ADME, cell-free.
Data set [11] has as its system Murine hepatitis virus. As to the kind of experiment: Antiviral activity against murine hepatitis virus-A59 infected in BALB/c mouse assessed as alleviation of necrotic debris in lungs at 200 mg/kg, po administered once daily one hour post infection and measured after 3 days by H&E staining based analysis. As to conditions: time 3.0 day. In kind it is functional, organism-based. The gist of the method: as §3

In data set [12] the test system is Murine hepatitis virus. As to the kind of experiment: Antiviral activity against Murine hepatitis virus-A59 infected in mouse L929 cells assessed as reduction in viral copy pre-infected with cell for 1 hrs followed by compound addition and measured after 48 hrs by RT-qPCR analysis. In kind it is functional, organism-based. As to conditions: Murine coronavirus. The gist of the method: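 L929 cells in DMEM with 10% FBS were washed serum-free at 80% confluence and infected with MHV-A59 at MOI 0.01 for 1 h at 37 °C. Compounds were added at 0.1–100 μmol/L, with DMSO as blank control. After 48 h at 37 °C, the viral M gene in supernatant was measured by qRT-PCR. Percent inhibition was derived from copy number and EC50 from curve fitting.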

A short description of data set [13]: Drug distribution in BALB/c mouse lung assessed as hydrolyzed ibuprofen metabolite at 200 mg/kg, po administered as single dose and measured after 1 hrs by LC-MS/MS analysis. Particulars: in vivo. In kind it is ADME, organism-based.
Data set [14] can be described thus: Drug distribution in BALB/c mouse liver assessed as hydrolyzed ibuprofen metabolite at 200 mg/kg, po administered as single dose and measured after 1 hrs by LC-MS/MS analysis. In kind it is ADME, organism-based. Particulars: in vivo.
Data set [15] in a line: Drug distribution in BALB/c mouse lung assessed as hydrolyzed GS-441524 metabolite at 200 mg/kg, po administered as single dose and measured after 1 hrs by LC-MS/MS analysis. In kind it is ADME, organism-based. As to conditions: in vivo.
The test system of data set [16] is Murine hepatitis virus. Nature of the data set: Antiviral activity against murine hepatitis virus-A59 infected in BALB/c mouse assessed as reduction in IFN-gamma production in lungs at 200 mg/kg, po administered once daily one hour post infection and measured after 3 days by ELISA analysis. As to conditions: time 3.0 day. It is filed as functional, organism-based. The method, boiled down:
as §1

Data set [17] concerns Murine hepatitis virus. Nature of the data set: Antiviral activity against murine hepatitis virus-A59 infected in BALB/c mouse assessed as reduction in IL-1beta production in lungs at 200 mg/kg, po administered once daily one hour post infection and measured after 3 days by ELISA analysis. In kind it is functional, organism-based. Particulars: time 3.0 day. The gist of the method:
as §1

In data set [18] the test system is Transmissible gastroenteritis virus. Nature of the data set: Antiviral activity against Transmissible gastroenteritis virus infected in ST cells assessed as reduction in viral copy pre-infected with cells for 1 hrs followed by compound addition and measured after 48 hrs by RT-qPCR analysis. It is filed as functional, organism-based. As to conditions: Alphacoronavirus 1, ST. The method, boiled down: as §2
On the technique in general: Quantitative PCR measures a nucleic acid by following its amplification.

For the compound `CC(C)Cc1ccc(C(C)C(=O)OC[C@H]2O[C@@](C#N)(c3ccc4c(N)ncnn34)[C@H](O)[C@@H]2O)cc1` (some centres undefined), the result in the data set on Murine hepatitis virus [1], in the data set with Murine hepatitis virus [2], in the data set on Murine hepatitis virus [5], with Murine hepatitis virus [6], with Murine hepatitis virus [8] and with Murine hepatitis virus [9] was Active. In addition, the result in the data set with Murine hepatitis virus [11], in the data set with Murine hepatitis virus [16] and with Murine hepatitis virus [17] was Active. In addition, the Drug uptake result in [3], in data set [13], in data set [14] and in data set [15] was “Active” in each case. The survival at 10 mg/kg in the data set on Murine hepatitis virus [4] came to 100%. In addition, the EC50 with Canine coronavirus stood at 1410 nM; in the data set with Murine hepatitis virus [12] it was 1150 nM; in data set [18] it was 3780 nM. For the same compound, in data set [7], the Drug metabolism entry is given as “Metabolite_Detected”. For the same compound, the t1/2 in data set [10] was 4.4173 h.

As a reminder, the EC50 is the concentration that produces a half-maximal response.
